A short description of data set [1]: Clearance in cynomolgus monkey at 2 mg/kg, iv. Format: ADME, organism-based, Macaca fascicularis. The following applies: in vivo. Put shortly:
(§1)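 Dog and monkey iv PK: 2 mg/kg given by iv administration. Clearance (mL min⁻¹ kg⁻¹), Vss, T1/2 (h) and MRT (h) were derived.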

Data set [2] can be described thus: Aqueous solubility of crystalline free base form of compound at pH 7.4. It is filed as physicochemical. The following applies: aqueous medium. Put shortly: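 Aqueous solubility of the crystalline free base, measured at pH 7.4 and reported in μg/mL.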
Data set [3] is described as follows: Clearance in C57BL/6 mouse at 1 mg/kg, iv. It is filed as ADME, organism-based. The settings on record: in vivo. Put shortly:
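Mouse iv PK: 1 mg/kg given in 80% PEG 400/20% water. Clearance (mL min⁻¹ kg⁻¹) and MRT (h) were derived.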

Data set [4] can be described thus: Metabolic stability in human liver microsomes assessed as half life. It is filed as ADME, Microsome. Put shortly:
(§2)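 Liver microsomes from human, rat, mouse, dog, cynomolgus monkey and rabbit were incubated with compound. Stability is reported as half-life (T1/2, min). Values are means of at least three separate experiments.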

Data set [5] in a line: MRT in dog at 2 mg/kg, iv. Format: ADME, organism-based, Canis lupus familiaris. The settings on record: in vivo. Put shortly:
as §1

Data set [6] can be described thus: Permeability coefficient, Kp across apical to basolateral side in human Caco2 cells. It is filed as ADME, cell-based. The following applies: Caco-2, read-out: permeability. Put shortly: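 Caco-2 monolayer permeability measured in both directions, apical-to-basal and basal-to-apical, reported as Pc in nm/s. An efflux ratio was calculated from the two directions.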

Data set [7] in a line: Protein binding in human assessed as unbound fraction. Format: ADME.
The nature of data set [8]: Time during which drug concentration exceed invitro IC50 for TYK2 in mouse whole blood assessed as decrease in IFNalpha-induced STAT1 phosphorylation in C57BL/6 mouse at 7.5 mg/kg, po via gavage bid for 9 days with first dose given prior to first IL23 challenge and twice a day thereafter. It is filed as ADME, organism-based. The following applies: in vivo, 216 h. Put shortly:
(§3)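 Drug levels were measured in the animals of the IL-23 acanthosis study, dosed orally twice daily. The duration was the time, in hours, that levels stayed at or above the in vitro mouse whole blood IC50 for IFNα-induced pSTAT1.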

The nature of data set [9]: Metabolic stability in rat liver microsomes assessed as half life. Format: ADME, Microsome. Put shortly:
as §2

A short description of data set [10]: Cmax in cynomolgus monkey at 10 mg/kg, po. Format: ADME, organism-based, Macaca fascicularis. More on the design: dose 10 mg/kg, route oral. The following applies: in vivo. Put shortly:
(§4)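 Oral PK: single dose of 10 mg/kg as a solution in ethanol/TPGS/PEG 300 (5:5:90) given to mouse, dog and monkey. Cmax (μM), AUC (μM × h) and bioavailability F (%) were derived, with F taken against the iv arm.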

Data set [11] can be described thus: Time during which drug concentration exceed invitro IC50 for TYK2 in mouse whole blood assessed as decrease in IFNalpha-induced STAT1 phosphorylation in C57BL/6 mouse at 15 mg/kg, po via gavage bid for 9 days with first dose given prior to first IL23 challenge and twice a day thereafter. It is filed as ADME, organism-based. The following applies: in vivo, 216 h. Put shortly:
as §3

The next data set deals with Cytochrome P450 3A4 (Homo sapiens, UniProt P08684). Briefly: Inhibition of CYP3A4 (unknown origin). Format: ADME. Put shortly: (§5)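 Inhibition of CYP1A2, 2C9, 2C19, 2D6 and 3A4, read out as IC50. The highest concentration tested was 40 μM.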
For the next data set, the target named is T1, Cytochrome P450 1A2 (Homo sapiens, UniProt P05177).
T1 sequence (P05177 whole entry): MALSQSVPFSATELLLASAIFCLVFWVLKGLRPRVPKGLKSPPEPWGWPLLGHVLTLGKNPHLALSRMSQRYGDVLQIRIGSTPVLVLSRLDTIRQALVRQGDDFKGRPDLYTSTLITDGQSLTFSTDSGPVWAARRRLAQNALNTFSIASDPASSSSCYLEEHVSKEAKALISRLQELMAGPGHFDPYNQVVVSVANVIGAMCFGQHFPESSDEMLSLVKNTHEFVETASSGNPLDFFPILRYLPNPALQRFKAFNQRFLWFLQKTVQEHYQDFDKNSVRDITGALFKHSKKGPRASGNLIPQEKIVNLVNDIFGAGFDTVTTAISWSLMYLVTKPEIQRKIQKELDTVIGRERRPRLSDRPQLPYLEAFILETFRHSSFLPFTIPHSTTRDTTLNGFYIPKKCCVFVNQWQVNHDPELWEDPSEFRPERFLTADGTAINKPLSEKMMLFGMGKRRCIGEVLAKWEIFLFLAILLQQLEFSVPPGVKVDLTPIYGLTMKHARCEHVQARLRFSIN
Briefly: Inhibition of CYP1A2 (unknown origin). It is filed as ADME. Put shortly:
as §5

Data set [12] can be described thus: Protein binding in cynomolgus monkey assessed as unbound fraction. It is filed as ADME, Macaca fascicularis.
A short description of data set [13]: AUC in C57BL/6 mouse at 10 mg/kg, po. It is filed as ADME, organism-based. The following applies: in vivo. Put shortly: as §4

The text below walks through data of ChEMBL document CHEMBL4376812 (J Med Chem, 2019).

SMILES strings stand for the structures. Converted amounts (≈) assume the structure as drawn. Where only a bound is given, the exact number is not on record here.

Cytochrome P450 3A4, sequence (P08684 whole entry): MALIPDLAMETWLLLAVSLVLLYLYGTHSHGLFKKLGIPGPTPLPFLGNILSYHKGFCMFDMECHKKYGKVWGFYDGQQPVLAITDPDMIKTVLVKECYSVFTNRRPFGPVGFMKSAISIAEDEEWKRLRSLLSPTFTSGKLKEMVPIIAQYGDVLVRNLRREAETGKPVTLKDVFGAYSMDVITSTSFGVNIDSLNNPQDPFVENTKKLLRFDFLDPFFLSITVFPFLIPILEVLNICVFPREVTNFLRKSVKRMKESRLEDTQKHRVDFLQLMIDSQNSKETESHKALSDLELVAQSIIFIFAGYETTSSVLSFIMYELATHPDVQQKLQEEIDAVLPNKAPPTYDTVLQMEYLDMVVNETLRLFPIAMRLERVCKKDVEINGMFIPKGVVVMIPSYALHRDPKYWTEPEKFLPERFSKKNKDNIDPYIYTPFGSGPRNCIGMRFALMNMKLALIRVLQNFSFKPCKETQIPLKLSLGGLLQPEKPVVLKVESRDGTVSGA

For the compound `[2H]C([2H])([2H])NC(=O)c1nnc(NC(=O)C2CC2)cc1Nc1cccc(-c2ncn(C)n2)c1OC` [DEUCRAVACITINIB], the clearance amounted to 4.8 mL/min/kg in data set [1] and 13.2 mL/min/kg in data set [3]. Moreover, the solubility in [2] amounted to 5.2 µg/mL (≈ 12.2 µM). The half-life in [4] and in data set [9] was more than 2 h each time. Moreover, the mean residence time (MRT) in [5] was 5.5 h. Also, the Papp A→B in [6] was 7 ×10⁻⁶ cm/s. Moreover, the unbound share (fraction unbound) in data set [7] was 0.13; in [12], 0.12. The “T>IC50” value is 19 h in [8] and 21 h in [11]. Further, the peak level in data set [10] (Cmax) was 5.9 µM. Further, the IC50 at Cytochrome P450 3A4 and against Cytochrome P450 1A2 was more than 40 µM in each case. Also, the AUC in data set [13] was 36.4 µM·h.
